From ChEMBL document CHEMBL2331462, “Antiallodynic and analgesic effects of maslinic acid, a pentacyclic triterpenoid from Olea europaea” (J Nat Prod, 2013)
The source made the active and inactive calls.

Key:
Mus musculus [1] = assay: Antinociceptive activity in CD-1 mouse assessed as reduction of formalin-induced inflammatory pain at 100 mg/kg, sc administered 15 mins challenge measured after 10 to 50 mins; type: functional, organism-based; parameters: dose 100 mg/kg
Mus musculus [2] = assay: Antinociceptive activity in CD-1 mouse assessed as reduction of formalin-induced inflammatory pain at 100 mg/kg, sc administered 15 mins challenge measured up to 5 mins; type: functional, organism-based; parameters: dose 100 mg/kg
Mus musculus [3] = assay: Analgesic activity in CD-1 mouse assessed as inhibition of acetic acid-induced writhing response at 100 mg/kg, sc measured after 30 mins; type: functional, organism-based; parameters: dose 100 mg/kg
Procedure, shortened: (§1)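 Female CD-1 mice (25−30 g), dosed sc interscapularly in 2% Tween 80 in water (5 mL/kg), 30 min before ip 0.6% acetic acid (10 mL/kg). Writhes (torso stretches with back arching and leg extension) counted cumulatively over 30 min. Mean ± SEM of 8−12 mice per group versus vehicle, one-way ANOVA with Bonferroni.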

Mus musculus [4] = assay: Antiallodynic activity against capsaicin-induced secondary mechanical pain in CD-1 mouse assessed as paw withdrawal-latency at 100 mg/kg, sc measured after 30 mins post compound administration; type: functional, organism-based; parameters: dose 100 mg/kg
Procedure, shortened: (§2)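 Female CD-1 mice, sc dosing in 2% Tween 80 (5 mL/kg) 30 min before testing. Capsaicin (1 μg in 20 μL 1% DMSO) given ipl; 15 min later a 0.5 g force was applied with an electronic von Frey device ≥5 mm from the injection site toward the toes. Paw withdrawal latency recorded over three trials at 30 s intervals, 50 s cutoff. 8−12 mice per group, two-way ANOVA with Bonferroni.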

Mus musculus [5] = assay: Neurotoxicity in CD-1 mouse assessed as impairment in motor coordination at 8 mg/kg, sc measured up to 3 hrs by rotarod test; type: toxicity, organism-based; parameters: dose 8 mg/kg, route subcutaneous; conditions: in vivo
Procedure, shortened: (§3)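 Female CD-1 mice trained three times on an accelerating rotarod (4 to 40 rpm over 5 min) 24 h before testing. Sc dosing in 2% Tween 80; latency to fall (300 s cutoff) recorded just before and 30, 60, 120 and 180 min after injection. 8−12 mice per group, two-way repeated-measures ANOVA with Bonferroni.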

Mus musculus [6] = assay: Antiallodynic activity against capsaicin-induced secondary mechanical pain in sc dosed CD-1 mouse assessed as paw withdrawal-latency measured after 30 mins post compound administration; type: functional, organism-based; procedure, shortened: as §2
Mus musculus [7] = assay: Neurotoxicity in CD-1 mouse assessed as impairment in motor coordination at 512 mg/kg, sc measured up to 3 hrs by rotarod test; type: toxicity, organism-based; parameters: dose 512 mg/kg, route subcutaneous; conditions: in vivo; procedure, shortened: as §3
Mus musculus [8] = assay: Antinociceptive activity in CD-1 mouse assessed as reduction of formalin-induced inflammatory pain at 1 % administered topically 15 mins challenge measured up to 5 mins; type: functional, organism-based
Procedure, shortened: (§4)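 Female CD-1 mice, unanesthetized and restrained. 0.1 g of a 1% compound-enriched Carbopol gel (1% Carbopol, 2% triethanolamine, 5% propylene glycol) or vehicle gel was spread on the plantar hindpaw, ipsilateral or contralateral, 15 min before intraplantar formalin (20 μL, 5%). Licking/biting time scored for phase 1 (0−5 min) and phase 2 (10−50 min). 8−12 mice per group.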

Mus musculus [9] = assay: Analgesic activity in CD-1 mouse assessed as inhibition of acetic acid-induced writhing response at 64 to 256 mg/kg, sc measured after 30 mins; type: functional, organism-based; procedure, shortened: as §1
Mus musculus [10] = assay: Antinociceptive activity in CD-1 mouse assessed as reduction of formalin-induced inflammatory pain at 1 % administered topically 15 mins challenge measured after 10 to 50 mins; type: functional, organism-based; procedure, shortened: as §4
Mus musculus [11] = assay: Neurotoxicity in CD-1 mouse assessed as impairment in motor coordination at 64 mg/kg, sc measured up to 3 hrs by rotarod test; type: toxicity, organism-based; parameters: dose 64 mg/kg, route subcutaneous; conditions: in vivo; procedure, shortened: as §3
Mus musculus [12] = assay: Antiallodynic activity against capsaicin-induced secondary mechanical pain in CD-1 mouse assessed as paw withdrawal-latency at 64 mg/kg, sc measured after 30 mins post compound administration; type: functional, organism-based; parameters: dose 64 mg/kg; procedure, shortened: as §2

With CC(C)Cc1ccc(C(C)C(=O)O)cc1 (configuration not stated) the Activity (Mus musculus [1]) was “Active”, the Activity (Mus musculus [2]) was “inactive” and the inhibition (Mus musculus [3]) was “Active”. For the same compound, the Activity (Mus musculus [4]) was “inactive”.
With NCC(CC(=O)O)c1ccc(Cl)cc1 (configuration not stated) [BACLOFEN] the Activity (Mus musculus [5]) was “Toxic”.
In the case of CC1(C)CC[C@]2(C(=O)O)CC[C@]3(C)C(=CC[C@@H]4[C@@]5(C)C[C@@H](O)[C@H](O)C(C)(C)[C@@H]5CC[C@]43C)[C@@H]2C1 [MASLINIC ACID], the Activity (Mus musculus [6]) is reported as “Dose-dependent effect”, the Activity (Mus musculus [7]) is reported as “Non-toxic” and the Activity (Mus musculus [8]) is reported as “inactive”. The inhibition (Mus musculus [9]) was “Active” and the Activity (Mus musculus [10]) was “Active”.
CC(C)C[C@H](CN)CC(=O)O [PREGABALIN] was tested, and the Activity (Mus musculus [11]) was “Toxic” and the Activity (Mus musculus [12]) was “Active”.
